CHOP UPR activ = activators of apoptotic CHOP UPR arm, primary screen, cell-based, CHO-CHOP luciferase reporter, luminescence, uHTS. UPR activation; percent of tunicamycin response over DMSO baseline. activation, % at 10 µM. AID 449763, 2010. 0.34% of 330,000 active;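 active = at 10 µM dose, activation of 40% or more, normalized to positive control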
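Dosing – one dose, 10 µM in 0.5% DMSO · System – CHO-CHOP cells, stable luciferase reporter of PERK-eIF2a-CHOP signalling · Input – 500 cells/well · Control set – tunicamycin 10 µg/mL final as positive, DMSO-only wells as negative · Timing – 6 h compound treatment, 37 °C · Measure – % activation vs tunicamycin · Technique – luminescence read with Steady-Glo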
CHOP inhibitor = inhibitors of CHOP promoter induction, primary screen, cell-based, unfolded protein response, luciferase reporter; AID 2732, 2010; 3.8% of 220,000 active; inhibition, % at 10 µM; CHO-K1 CHOP-promoter luciferase, tunicamycin-induced, 15-18 h;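 active = compounds that reduced the stress-induced luciferase reporter signal by more than about 70% of percent inhibition, limit read from the data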
Jurkat NFkB inh = inhibitors of induced NF-kB luciferase reporter, primary screen, TCR NF-kB activation inhibitor project, cell-based, luminescence, uHTS | AID 435003, 2010 | 0.53% of 330,000 active | inhibition, % at 4 µM | Jurkat, PMA/ionomycin-induced NF-kB luciferase reporter; in the data active = inhibition above about 50%
697 NFkB inh = inhibitors of PMA/ionomycin-induced NF-kB reporter, 697 cells, primary screen, B-cell NF-kB inhibitor project, cell-based, luminescence, uHTS; 0.33% of 330,000 active; inhibition, % at 4 µM; 697 B-cell NF-kB luciferase reporter, 16 h; in the data active = inhibition above about 35%
UPR XBP1 act = activators of adaptive XBP1 UPR arm, primary screen, cell-based, CHO-XBP1 luciferase reporter, luminescence, uHTS; IRE1-XBP1 UPR activation; percent of tunicamycin response, DMSO as zero; activation, % at 20 µM; 0.33% of 330,000 active;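 active = versus positive control, 20 µM dose yields 30% or more activation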
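Material: CHO cell line with stable XBP1 luciferase reporter; schedule: 16-18 h cell attachment at 37 °C, then 6 h compound exposure; signal: glow luminescence from Steady-Glo reagent; medium: serum-containing F12 medium, 10% FBS; benchmarks: tunicamycin 10 µg/mL and vehicle-only wells; read-out: percent activation relative to tunicamycin reference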
UPR CHOP confirm = activators of apoptotic CHOP UPR arm, confirmation, cell-based, CHO-CHOP luciferase reporter, single concentration | shares compounds with CHOP UPR activ | CHO-CHOP cells, CHOP-luciferase reporter luminescence; percent of tunicamycin response, DMSO as zero | activation, % at 10 µM | 64% of 1,000 active; in the data active = activation above about 33%
A number is an active result; 0 = inactive; - = no result shown. Only a selection was taken, and hits are over-represented in it overall.

SMILES	CHOP UPR activ	CHOP inhibitor	Jurkat NFkB inh	697 NFkB inh	UPR XBP1 act	UPR CHOP confirm
CN[C@H]1CCc2cc(OC)c(OC)c(OC)c2-c2ccc(N(C)CC(OC)OC)c(=O)cc21	0	-	0	0	0	-
COc1cc(/C=N/NC(N)=S)cc(Br)c1OCc1ccccc1F	52	0	0	0	0	0
CC(OC(=O)c1c[nH]c2ccccc12)C(=O)N1CCCC1 (centres undefined)	90	-	0	0	0	0
C=CCn1nc([N+](=O)[O-])nc1Sc1cccc2cccnc12	168	88	0	0	0	230
CC(C)c1ccc(N2C(=O)CC(Sc3nc4ccccc4o3)C2=O)cc1 (centres undefined)	199	0	0	0	0	95
Cc1ccc(OCCCN2C(=O)C(=O)c3cccc(C)c32)cc1	0	0	0	0	0	-
O=C(/C=C/c1ccc([N+](=O)[O-])cc1)/C=C/c1ccco1	57	-	0	0	0	108
CC(C)NC(=O)N(C)C[C@H]1Oc2ccc(NS(=O)(=O)c3ccccc3)cc2C(=O)N([C@H](C)CO)C[C@H]1C	0	-	0	0	0	-
COc1ccc(C2Nc3ccc4ccccc4c3-c3c2c(=O)oc2ccccc32)cc1 (centres undefined)	49	0	0	0	134	47
O=C(Nc1ccc2oc(-c3ccc4ccccc4c3)nc2c1)c1ccc2c(c1)OCCO2	40	0	0	0	200	105
CC(=O)N(\C=C/C=C/C=C1\Sc2ccccc2C1=O)c1ccccc1	64	0	0	0	0	35
Cc1ccsc1/C=N/Nc1ccc(F)cc1F	0	-	0	0	0	-
CCN(CC(=O)NCc1ccc(Cl)cc1)C(=O)CNS(=O)(=O)c1ccc(NC(C)=O)cc1	0	-	0	0	0	-
CCOc1ccc2nc(SC3CC(=O)N(c4ccc(OC)cc4)C3=O)sc2c1 (centres undefined)	45	0	0	0	0	0
Oc1ccc(-c2csc(-c3ccccc3)n2)cc1O	143	0	0	0	0	53
Cc1cc(=O)n2nc(-c3ccccc3)sc2n1	0	0	0	0	0	-
CCOC(=O)c1cnc(-n2nc(C)cc2C)nc1NCc1ccccc1	74	0	0	0	0	0
Cc1ccc(S/C=C\C(=O)c2ccccc2)cc1	69	0	0	0	0	56
O=C(Nc1cc2c3c(c1)CC(=O)N3CCC2)C1CCCCC1	0	-	0	0	0	-
O=C1c2cccc3c(N4CCCCC4)ccc(c23)C(=O)N1c1ccccc1O	0	0	0	0	0	-
COc1ccccc1NS(=O)(=O)c1cc(-c2cnc(C3CC3)o2)ccc1C	0	-	0	0	0	-
Cc1ccc(NC(NC(=O)c2cccs2)C(Cl)(Cl)Cl)cc1 (centres undefined)	0	0	0	0	0	-
CSc1ccccc1NC(=O)C1=COCCO1	0	-	0	0	0	-
Cc1ccc2nc(-c3ccc(O)c(O)c3)cn2c1	155	-	0	0	0	61
CC1(C)CC(=O)C2=C(C1)Oc1nc3ccccc3cc1C2C(C#N)C#N (centres undefined)	63	0	0	0	0	34
SMILES	CHOP UPR activ	CHOP inhibitor	Jurkat NFkB inh	697 NFkB inh	UPR XBP1 act	UPR CHOP confirm
COc1ccc(CCNC(=O)CN(Cc2ccc(Cl)cc2)S(C)(=O)=O)cc1	0	-	0	0	0	-
C/C(=N\NC(=O)COc1ccccc1-c1ccccc1)c1ccccn1	105	0	0	0	0	205
O=C(c1cc(-c2ccccc2Cl)nc2ccccc12)N1CCN(c2ccccc2O)CC1	0	-	0	0	0	-
O=C(c1cc2nc(-c3ccco3)cc(C(F)(F)F)n2n1)N1CCCCCC1	0	0	0	0	0	-
COc1ccc(Nc2ccc3c(c2)=NC2(CCCCC2)[N+]=3[O-])cc1	45	0	0	0	0	0
CCOC(=O)c1ccc(NC2=CC(=O)C(=O)c3ccccc32)cc1	65	0	0	0	0	0
O=C1C(c2ccccc2)=[N+]([O-])c2ccccc21	67	-	0	0	0	0
COc1cc(CNc2ccc3[nH]c(=O)[nH]c3c2)cc(Br)c1OCc1ccccc1F	83	-	0	0	0	46
O=C(O)c1ccc(OCCOc2ccccc2)cc1	0	0	0	0	0	-
CC(C)c1ccc(/C=C(\c2nc3ccccc3[nH]2)S(=O)(=O)c2ccccc2)cc1	69	0	0	0	0	106
Cc1ccc(NC(=O)Nc2ccc(F)cc2)cc1Cl	0	0	0	0	0	-
COc1cc(OC)cc(C(=O)NC(=S)Nc2cc3oc4ccccc4c3cc2OC)c1	101	0	0	0	0	74
CCOC(=O)c1cnc(-n2nc(C)cc2C)nc1NC(C)c1ccccc1 (centres undefined)	73	0	0	0	0	0
Cc1nnc2c(NC3CCCCC3)nc3ccccc3n12	0	-	0	0	0	-
O=c1[nH]c(CSc2ncc(C(F)(F)F)cc2Cl)nc2ccccc12	0	0	0	0	0	-
Cc1cn2nc(N)c3ccccc3c2n1	41	0	0	0	0	0
O=C(CSc1n[nH]c(-c2ccncc2)n1)Nc1ccccc1Cl	0	-	0	0	0	-
C[C@@H](NC(=O)c1coc(=O)c(Br)c1)c1ccccc1	115	0	0	0	0	97
CCN1CCN(C(=O)CCCCCn2c(=O)[nH]c3cc(C(=O)OC)ccc3c2=O)CC1	0	0	0	0	0	-
COc1ccc(C2N(C(=O)C(F)(F)F)C(C)CN2S(=O)(=O)c2ccc(C)cc2)cc1 (centres undefined)	0	-	0	0	0	-
O=C(c1ccc(CSc2nc3ccncc3[nH]2)cc1)N1CCCCCC1	0	0	0	0	0	-
O=C(CN(c1cccc(Cl)c1)S(=O)(=O)c1ccc(Cl)cc1)NCc1ccccn1	0	-	0	0	0	-
S=C1SCN(Cc2ccccn2)CN1Cc1ccco1	102	0	0	0	0	50
COc1ccc(-c2nnc(SCC(=O)Nc3nncs3)o2)cc1	0	0	0	0	0	-
NC(=O)CSc1nc2c(sc3ccccc32)c(=O)n1CCCC(=O)NCC1CCCO1 (centres undefined)	0	0	0	0	0	-
CC1CCCC(NC(=O)NC(=O)COC(=O)c2ccc(O)cc2O)C1C (centres undefined)	0	-	0	0	0	-
Cc1ccc(Nc2cc(C)nn2-c2nc(C)cc(C)n2)cc1	79	0	0	0	30	0

Screening results from PubChem.
